In ChEMBL document CHEMBL2146434, “Synthesis and biological evaluation of new amino acid and dipeptide derivatives of neocryptolepine as anticancer agents” (J Med Chem, 2012):

Assays:
Mus musculus [1] = test: Toxicity in C57BL/6 mouse xenografted with mouse LLC cells assessed as body weight loss at 30 mg/kg/day, sc administered on day 9 to day 12 of tumor implantation; assay type: organism-based; set-up: route subcutaneous; conditions: in vivo
Outline: (§1)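 Mouse Lewis lung carcinoma (LLC) cells inoculated sc into mice. Daily dosing from day 9: 15 mg kg⁻¹ day⁻¹ through day 13 or 30 mg kg⁻¹ day⁻¹ through day 12; 25 or 50 mg kg⁻¹ day⁻¹ through day 13. Route is given as ip in tables and text but sc in figure legends. Body weight monitored for loss alongside tumor growth. Single 100 mg/kg cyclophosphamide dose as cytostatic control.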

Mus musculus [2] = test: Toxicity in C57BL/6 mouse xenografted with mouse LLC cells assessed as body weight loss at 15 mg/kg/day, sc administered on day 9 to day 13 of tumor implantation; assay type: organism-based; set-up: route subcutaneous; conditions: in vivo
Outline: (§2)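 Body weight was tracked in C57BL/6 mice bearing subcutaneously inoculated LLC during therapy given daily from day 9 to day 13. A single 100 mg/kg dose of cyclophosphamide served as the cytostatic control group.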

Mus musculus [3] = test: Toxicity in C57BL/6 mouse xenografted with mouse LLC cells assessed as body weight loss at 30 mg/kg/day, ip administered on day 9 to day 12 of tumor implantation; assay type: organism-based; set-up: route intraperitoneal; conditions: in vivo; outline: as §1
KB = test: Cytotoxicity against human KB cells after 72 hrs by SRB assay; assay type: functional, cell-based
A549 = test: Cytotoxicity against human A549 cells after 72 hrs by SRB assay; assay type: functional, cell-based; conditions: A549, 72 h
Outline: (§3)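 IC50 is the compound concentration giving 50% inhibition of cell proliferation. It was determined on normal mouse BALB/3T3 fibroblasts and on human A549, MCF-7 and LoVo cancer lines, with doxorubicin hydrochloride and DiMIQ as reference compounds.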

MCF7 = test: Cytotoxicity against human MCF7 cells after 72 hrs by SRB assay; assay type: functional, cell-based; conditions: MCF7, 72 h; outline: as §3
LoVo = test: Cytotoxicity against human LoVo cells after 72 hrs by SRB assay; assay type: functional, cell-based; outline: as §3
[4] = system: Lewis lung carcinoma cell line; test: Antineoplastic activity against mouse LLC cells xenografted in C57BL/6 mouse assessed as tumor growth inhibition at 25 mg/kg/day, ip administered on day 9 to day 13 of tumor implantation measured on day 11; assay type: functional; conditions: route intraperitoneal, read-out: TGI
Outline: (§4)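 Mice bore Lewis lung carcinoma (LLC) inoculated subcutaneously and received test agents intraperitoneally at 15–50 mg kg⁻¹ day⁻¹ from day 9 or day 10. A single 100 mg/kg cyclophosphamide dose was the cytostatic control. Tumor growth was followed as the group median, and TGI% was calculated from medians versus untreated controls. Significance was tested by nonparametric Kruskal–Wallis multiple comparison, p < 0.05.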

[5] = system: Lewis lung carcinoma cell line; test: Antineoplastic activity against mouse LLC cells xenografted in C57BL/6 mouse assessed as tumor growth inhibition at 25 mg/kg/day, ip administered on day 9 to day 13 of tumor implantation measured on day 14; assay type: functional; conditions: route intraperitoneal, read-out: TGI; outline: as §4
[6] = system: Lewis lung carcinoma cell line; test: Antineoplastic activity against mouse LLC cells xenografted in C57BL/6 mouse assessed as tumor growth inhibition at 25 mg/kg/day, ip administered on day 9 to day 13 of tumor implantation measured on day 16; assay type: functional; conditions: route intraperitoneal, read-out: TGI; outline: as §4
[7] = system: Lewis lung carcinoma cell line; test: Antineoplastic activity against mouse LLC cells xenografted in C57BL/6 mouse assessed as tumor growth inhibition at 25 mg/kg/day, ip administered on day 9 to day 13 of tumor implantation measured on day 18; assay type: functional; conditions: route intraperitoneal, read-out: TGI; outline: as §4
[8] = system: Lewis lung carcinoma cell line; test: Antineoplastic activity against mouse LLC cells xenografted in C57BL/6 mouse assessed as tumor growth inhibition at 25 mg/kg/day, ip administered on day 9 to day 13 of tumor implantation measured on day 21; assay type: functional; conditions: route intraperitoneal, read-out: TGI; outline: as §4
[9] = system: Lewis lung carcinoma cell line; test: Antineoplastic activity against mouse LLC cells xenografted in C57BL/6 mouse assessed as tumor growth inhibition at 25 mg/kg/day, ip administered on day 9 to day 13 of tumor implantation measured on day 23; assay type: functional; conditions: route intraperitoneal, read-out: TGI; outline: as §4
[10] = system: Lewis lung carcinoma cell line; test: Antineoplastic activity against mouse LLC cells xenografted in C57BL/6 mouse assessed as tumor growth inhibition at 50 mg/kg/day, ip administered on day 9 to day 13 of tumor implantation measured on day 11; assay type: functional; conditions: route intraperitoneal, read-out: TGI; outline: as §4
[11] = system: Lewis lung carcinoma cell line; test: Antineoplastic activity against mouse LLC cells xenografted in C57BL/6 mouse assessed as tumor growth inhibition at 50 mg/kg/day, ip administered on day 9 to day 13 of tumor implantation measured on day 14; assay type: functional; conditions: route intraperitoneal, read-out: TGI; outline: as §4
[12] = system: Lewis lung carcinoma cell line; test: Antineoplastic activity against mouse LLC cells xenografted in C57BL/6 mouse assessed as tumor growth inhibition at 50 mg/kg/day, ip administered on day 9 to day 13 of tumor implantation measured on day 16; assay type: functional; conditions: route intraperitoneal, read-out: TGI; outline: as §4
[13] = system: Lewis lung carcinoma cell line; test: Antineoplastic activity against mouse LLC cells xenografted in C57BL/6 mouse assessed as tumor growth inhibition at 50 mg/kg/day, ip administered on day 9 to day 13 of tumor implantation measured on day 18; assay type: functional; conditions: route intraperitoneal, read-out: TGI; outline: as §4
[14] = system: Lewis lung carcinoma cell line; test: Antineoplastic activity against mouse LLC cells xenografted in C57BL/6 mouse assessed as tumor growth inhibition at 50 mg/kg/day, ip administered on day 9 to day 13 of tumor implantation measured on day 21; assay type: functional; conditions: route intraperitoneal, read-out: TGI; outline: as §4
[15] = system: Lewis lung carcinoma cell line; test: Antineoplastic activity against mouse LLC cells xenografted in C57BL/6 mouse assessed as tumor growth inhibition at 50 mg/kg/day, ip administered on day 9 to day 13 of tumor implantation measured on day 23; assay type: functional; conditions: route intraperitoneal, read-out: TGI; outline: as §4
Mus musculus [16] = test: Toxicity in C57BL/6 mouse xenografted with mouse LLC cells assessed as body weight loss at 15 mg/kg/day, ip administered on day 9 to day 13 of tumor implantation; assay type: organism-based; set-up: route intraperitoneal; conditions: in vivo; outline: as §2
Mus musculus [17] = test: Toxicity in C57BL/6 mouse xenografted with mouse LLC cells assessed as body weight loss at 25 mg/kg/day, sc administered on day 9 to day 13 of tumor implantation; assay type: organism-based; set-up: route subcutaneous; conditions: in vivo; outline: as §2
Mus musculus [18] = test: Toxicity in C57BL/6 mouse xenografted with mouse LLC cells assessed as body weight loss at 50 mg/kg/day, sc administered on day 9 to day 13 of tumor implantation; assay type: organism-based; set-up: route subcutaneous; conditions: in vivo; outline: as §1
[19] = Dissociation constant, pKa of the compound in PBS buffer at 5 uM at pH 2 to 10 by UV-spectrophotometric analysis; assay type: physicochemical
Outline: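 UV spectrophotometric titration at a final compound concentration of 5 μM. At this concentration the absorbance–concentration relationship stayed linear. pKa was read from spectral changes across pH.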

[20] = Octanol-water partition coefficient, log P of the compound in citric buffer at pH 2.5 by spectrophotometric analysis; assay type: physicochemical
Outline: (§5)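 Octanol–water partitioning, with log P defined as log(C_octanol/C_water). Compound in the aqueous phase was measured spectrophotometrically, and octanol content was obtained by subtracting the supernatant concentration from the total. Values are the mean of two independent experiments, each run in triplicate.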

[21] = Octanol-water partition coefficient, log P of the compound in PBS buffer at pH 7.4 by spectrophotometric analysis; assay type: physicochemical; outline: as §5
[22] = Toxicity in human erythrocytes assessed as hemolysis at 0.3 mM after 30 mins by spectrophotometric analysis; assay type: cell-based, Erythrocyte; conditions: read-out: Activity
Outline: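 Human erythrocyte suspension under isotonic conditions (pH 7.4, hematocrit 50%). Compound added across a concentration series and incubated 30 min at 37 °C before hemolysis was scored. Mean ± SD of three individual determinations. Statistics by Mann–Whitney U test, p < 0.05.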

[23] = Solubility of the compound in water; assay type: physicochemical; conditions: buffer
Mus musculus [24] = test: Toxicity in C57BL/6 mouse xenografted with mouse LLC cells at 25 to 50 mg/kg/day, ip administered on day 9 to day 13 of tumor implantation; assay type: organism-based; set-up: route intraperitoneal; conditions: in vivo; outline: as §1

In the case of `Cc1c2c3cc(NC(=O)CNC(=O)CN)ccc3nc-2n(C)c2ccccc12.Cl.Cl`, the Activity (Mus musculus [1]) is reported as “<= 15%”, the Activity (Mus musculus [2]) is reported as “<= 15%” and the Activity (Mus musculus [3]) is reported as “<= 15%”. It also gave an IC50 (KB) of 4.65 µM, an IC50 (A549) of 0.9 µM and an IC50 (MCF7) of 2.7 µM. For the same compound, the IC50 (LoVo) was 0.73 µM, the inhibition in vivo at 25 mg/kg/day [4] was 37.4% and the inhibition in vivo at 25 mg/kg/day [5] was 31.8%. The inhibition in vivo at 25 mg/kg/day [6] was 27.2%, the inhibition in vivo at 25 mg/kg/day [7] was 22.4% and the inhibition in vivo at 25 mg/kg/day [8] was 28%. It also gave an inhibition in vivo at 25 mg/kg/day [9] of 35.8%, an inhibition in vivo at 50 mg/kg/day [10] of 46.9% and an inhibition in vivo at 50 mg/kg/day [11] of 62.6%. It also gave an inhibition in vivo at 50 mg/kg/day [12] of 52.2%, an inhibition in vivo at 50 mg/kg/day [13] of 38.3% and an inhibition in vivo at 50 mg/kg/day [14] of 29.3%. For the same compound, the inhibition in vivo at 50 mg/kg/day [15] was 42.9%, the Activity (Mus musculus [16]) was “<= 15%” and the Activity (Mus musculus [17]) was “<= 15%”. For the same compound, the Activity (Mus musculus [18]) was “<= 15%”, the pKa at 5 µM [19] was 7.5 and the logP [20] was -1.9. The logD [21] was -0.2, the hemolysis at 0.5 h, 300 µM [22] was 9.97% and the solubility [23] was “soluble”. The Activity (Mus musculus [24]) was “Non-toxic”.
